Reference: ChEMBL document CHEMBL4811229, “Leveraging Peptaibol Biosynthetic Promiscuity for Next-Generation Antiplasmodial Therapeutics” (J Nat Prod, 2021)
Where a SMILES comes first, the peptide text is derived from it. [ ]: non-standard residue; d: D form. The star is where a group is joined. X1 = CC(C)C[C@@H](C[N+]1=C2CCCN2CCC1)N*; Leu(ol) = CC(C)C[C@H](N)CO; dIva = CC[C@@](C)(N)C(=O)O; Pip = O=C(O)[C@@H]1CCCCN1; Iva = CC[C@](C)(N)C(=O)O; Aib = CC(C)(N)C(=O)O; βAla = NCCC(=O)O

Legend:
Plasmodium falciparum = assay: Antiplasmodial activity against multidrug-resistant Plasmodium falciparum Dd2 infected in human A-positive erythrocytes assessed as reduction in parasitemia incubated for 72 hrs by fluorescence-based SYBR-Green-1 assay; assay type: functional, organism-based; conditions: Dd2, Erythrocyte
[1] = Selectivity index, ratio of EC50 for human HepG2 cells to EC50 for antiplasmodial activity against multidrug-resistant Plasmodium falciparum Dd2 infected in human A-positive erythrocytes; assay type: toxicity, cell-based; conditions: read-out: Ratio EC50
HepG2 = assay: Cytotoxicity against human HepG2 cells assessed as decrease in cell viability measured after 48 hrs by MTS assay; assay type: cell-based; conditions: HepG2, 48 h
Summary of the method: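 After 48 h at 37 °C and 5% CO2, MTS was added for 4 h and absorbance read at 490 nm. Values were normalized to Triton X-100-lysed wells (0% growth) and untreated wells. EC50 is the mean of triplicate experiments.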

Row | Compound | EC50 (Plasmodium falciparum) [µM] | selectivity ratio [1] | EC50 (HepG2) [µM]
1 | CC[C@H](C)[C@H](NC(=O)C(C)(C)NC(=O)[C@H](CCC(N)=O)NC(=O)C(C)(C)NC(=O)C(C)(C)NC(=O)[C@H](C)NC(=O)[C@H](C)NC(=O)[C@H](C)NC(=O)C(C)(C)NC(C)=O)C(=O)NC(C)(C)C(=O)NCC(=O)N[C@@H](CC(C)C)C(=O)NC(C)(C)C(=O)N1CCC[C@H]1C(=O)N[C@H](C(=O)NC(C)(C)C(=O)N[C@](C)(CC)C(=O)N[C@@H](CCC(N)=O)C(=O)N[C@@H](CCC(N)=O)C(=O)N[C@H](CO)Cc1ccccc1)C(C)C | 0.52 | 6 | 3.35
2 | CCCCCCCC(=O)NC(C)(C)C(=O)NCC(=O)N[C@@H](CC(C)C)C(=O)NC(C)(C)C(=O)NCC(=O)NCC(=O)N[C@H](C(=O)NC(C)(C)C(=O)NCC(=O)N[C@H](C(=O)N[C@H](CO)CC(C)C)C(C)C)C(C)C | – | > 10 | –
3 | CC[C@H](C)[C@H](NC(=O)[C@H](C)NC(=O)[C@@H]1CCCN1C(=O)C(C)(C)NC(=O)[C@H](CC(C)C)NC(=O)[C@H](CCC(N)=O)NC(=O)C(C)(C)NC(C)=O)C(=O)NC(C)(C)C(=O)N1CCC[C@H]1C(=O)NC(C)(C)C(=O)N[C@@H](CC(C)C)C(=O)N[C@](C)(CC)C(=O)N1CCC[C@H]1C(=O)N[C@H](CO)CC(C)C | 0.63 | > 40 | > 25
4 | CCCCCCCC(=O)NC(C)(C)C(=O)NCC(=O)N[C@@H](CC(C)C)C(=O)NC(C)(C)C(=O)NCC(=O)NCC(=O)N[C@H](C(=O)NC(C)(C)C(=O)NCC(=O)N[C@H](C(=O)N[C@H](CO)CC(C)C)[C@@H](C)CC)C(C)C | – | > 8 | –
5 | CC[C@H](C)[C@H](NC(=O)[C@H](CO)NC(=O)[C@@H]1CCCN1C(=O)C(C)(C)NC(=O)[C@H](CC(C)C)NC(=O)[C@H](CC(N)=O)NC(=O)C(C)(C)NC(C)=O)C(=O)NC(C)(C)C(=O)N1CCC[C@H]1C(=O)NC(C)(C)C(=O)N[C@@H](CC(C)C)C(=O)N[C@](C)(CC)C(=O)N1CCC[C@H]1C(=O)N[C@H](CO)CC(C)C | 0.52 | > 48 | > 25
6 | CC[C@@](C)(NC(=O)[C@H](CC(C)C)NC(=O)C(C)(C)NC(=O)[C@@H]1CCCN1C(=O)C(C)(C)NC(=O)[C@@H](NC(=O)[C@H](C)NC(=O)[C@@H]1CCCN1C(=O)C(C)(C)NC(=O)[C@H](CC(C)C)NC(=O)[C@H](CCC(N)=O)NC(=O)C(C)(C)NC(C)=O)C(C)C)C(=O)N1CCC[C@H]1C(=O)N[C@H](CO)CC(C)C | 1.32 | > 19 | > 25
7 | CCCCCCCC(=O)NC(C)(C)C(=O)NCC(=O)N[C@@H](CC(C)C)C(=O)NC(C)(C)C(=O)NCC(=O)NCC(=O)N[C@@H](CC(C)C)C(=O)NC(C)(C)C(=O)NCC(=O)N[C@H](C(=O)N[C@H](CO)CC(C)C)[C@@H](C)CC | 0.93 | 9 | 8.09
8 | CC[C@](C)(NC(=O)[C@H](CC(C)C)NC(=O)[C@H](C)NC(=O)C(C)(C)NC(=O)[C@@H]1CCCCN1C(=O)C(C)(C)NC(=O)C(C)(C)NC(=O)CNC(=O)CCNC(=O)[C@H](CC(C)C)NC(=O)C(C)(C)NC(=O)C(C)(C)NC(=O)[C@@H]1CCCCN1C(=O)C(C)(C)NC(=O)[C@@H]1CCCCN1C(C)=O)C(=O)N[C@@H](CC(C)C)C[N+]1=C2CCCN2CCC1 (Ac-[Pip][Aib][Pip][Aib][Aib]L[βAla]G[Aib][Aib][Pip][Aib]AL[Iva]-X1) | 0.39 | > 64 | > 25
9 | CC[C@H](C)[C@H](NC(=O)[C@H](C)NC(=O)[C@@H]1CCCN1C(=O)C(C)(C)NC(=O)[C@H](CC(C)C)NC(=O)[C@H](CC(N)=O)NC(=O)[C@@](C)(CC)NC(C)=O)C(=O)NC(C)(C)C(=O)N1CCC[C@H]1C(=O)N[C@](C)(CC)C(=O)N[C@@H](CC(C)C)C(=O)NC(C)(C)C(=O)N1CCC[C@H]1C(=O)N[C@H](CO)CC(C)C (Ac-[dIva]NL[Aib]PAI[Aib]P[dIva]L[Aib]P[Leu(ol)]) | – | > 40 | –
10 | CC[C@H](C)[C@H](NC(=O)[C@H](CO)NC(=O)[C@@H]1CCCN1C(=O)C(C)(C)NC(=O)[C@H](CC(C)C)NC(=O)[C@H](CC(N)=O)NC(=O)[C@@](C)(CC)NC(C)=O)C(=O)NC(C)(C)C(=O)N1CCC[C@H]1C(=O)N[C@](C)(CC)C(=O)N[C@@H](CC(C)C)C(=O)NC(C)(C)C(=O)N1CCC[C@H]1C(=O)N[C@H](CO)CC(C)C (Ac-[dIva]NL[Aib]PSI[Aib]P[dIva]L[Aib]P[Leu(ol)]) | – | > 48 | –
11 | CC[C@H](C)[C@H](NC(=O)[C@H](CC(C)C)NC(=O)[C@H](CCC(N)=O)NC(=O)[C@@](C)(CC)NC(C)=O)C(=O)NC(C)(C)C(=O)N1CCC[C@H]1C(=O)N[C@](C)(CC)C(=O)N[C@@H](CC(C)C)C(=O)NC(C)(C)C(=O)N1CCC[C@H]1C(=O)N[C@H](CO)CC(C)C (Ac-[dIva]QLI[Aib]P[dIva]L[Aib]P[Leu(ol)]) | – | > 250 | –
12 | CC[C@H](C)[C@H](NC(=O)[C@H](C)NC(=O)[C@@H]1CCCN1C(=O)C(C)(C)NC(=O)[C@H](CC(C)C)NC(=O)[C@H](CCC(N)=O)NC(=O)[C@@](C)(CC)NC(C)=O)C(=O)NC(C)(C)C(=O)N1CCC[C@H]1C(=O)N[C@](C)(CC)C(=O)N[C@@H](CC(C)C)C(=O)NC(C)(C)C(=O)N1CCC[C@H]1C(=O)N[C@H](CO)CC(C)C (Ac-[dIva]QL[Aib]PAI[Aib]P[dIva]L[Aib]P[Leu(ol)]) | – | > 76 | > 25
13 | CCCCCCCC(=O)NC(C)(C)C(=O)NCC(=O)N[C@@H](CC(C)C)C(=O)NC(C)(C)C(=O)NCC(=O)NCC(=O)N[C@@H](CC(C)C)C(=O)NC(C)(C)C(=O)NCC(=O)N[C@@H](CC(C)C)C(=O)N[C@H](CO)CC(C)C (HELM PEPTIDE1{[CCCCCCCC(=O)[*:2]].[Aib].G.L.[Aib].G.G.L.[Aib].G.L.[CC(C)C[C@@H](CO)N[*:1]]}$$$$V2.0) | – | > 11 | –
14 | CCCCCCCC(=O)NC(C)(C)C(=O)NCC(=O)N[C@@H](CC(C)C)C(=O)NC(C)(C)C(=O)NCC(=O)NCC(=O)N[C@H](C(=O)NC(C)(C)C(=O)NCC(=O)N[C@@H](CC(C)C)C(=O)N[C@H](CO)CC(C)C)C(C)C (HELM PEPTIDE1{[CCCCCCCC(=O)[*:2]].[Aib].G.L.[Aib].G.G.V.[Aib].G.L.[CC(C)C[C@@H](CO)N[*:1]]}$$$$V2.0) | – | > 28 | –
15 | CC(=O)NC(C)(C)C(=O)N[C@@H](C)C(=O)N[C@@H](C)C(=O)N[C@@H](C)C(=O)NC(C)(C)C(=O)NC(C)(C)C(=O)N[C@@H](CCC(N)=O)C(=O)NC(C)(C)C(=O)N[C@@H](CC(C)C)C(=O)NC(C)(C)C(=O)NCC(=O)N[C@@H](CC(C)C)C(=O)NC(C)(C)C(=O)N1CCC[C@H]1C(=O)N[C@H](C(=O)NC(C)(C)C(=O)NC(C)(C)C(=O)N[C@@H](CCC(N)=O)C(=O)N[C@@H](CCC(N)=O)C(=O)N[C@H](CO)Cc1ccccc1)C(C)C (HELM PEPTIDE1{[ac].[Aib].A.A.A.[Aib].[Aib].Q.[Aib].L.[Aib].G.L.[Aib].P.V.[Aib].[Aib].Q.Q.[OC[C@H](Cc1ccccc1)N[*:1]]}$$$$V2.0) | 0.32 | 18 | 5.77
16 | CC[C@H](C)[C@H](NC(=O)[C@H](C)NC(=O)[C@@H]1CCCN1C(=O)C(C)(C)NC(=O)[C@H](CC(C)C)NC(=O)[C@H](CCC(N)=O)NC(=O)C(C)(C)NC(C)=O)C(=O)NC(C)(C)C(=O)N1CCC[C@H]1C(=O)NC(C)(C)C(=O)N[C@@H](CC(C)C)C(=O)NC(C)(C)C(=O)N1CCC[C@H]1C(=O)N[C@H](CO)CC(C)C (HELM PEPTIDE1{[ac].[Aib].Q.L.[Aib].P.A.I.[Aib].P.[Aib].L.[Aib].P.[CC(C)C[C@@H](CO)N[*:1]]}$$$$V2.0) | – | > 86 | –
17 | CC[C@H](C)[C@H](NC(=O)[C@H](CO)NC(=O)[C@@H]1CCCN1C(=O)C(C)(C)NC(=O)[C@H](CC(C)C)NC(=O)[C@H](CCC(N)=O)NC(=O)C(C)(C)NC(C)=O)C(=O)NC(C)(C)C(=O)N1CCC[C@H]1C(=O)NC(C)(C)C(=O)N[C@@H](CC(C)C)C(=O)NC(C)(C)C(=O)N1CCC[C@H]1C(=O)N[C@H](CO)CC(C)C (HELM PEPTIDE1{[ac].[Aib].Q.L.[Aib].P.S.I.[Aib].P.[Aib].L.[Aib].P.[CC(C)C[C@@H](CO)N[*:1]]}$$$$V2.0) | – | > 14 | –
18 | CC[C@H](C)[C@H](NC(=O)[C@H](CO)NC(=O)[C@@H]1CCCN1C(=O)C(C)(C)NC(=O)[C@H](CC(C)C)NC(=O)[C@H](CC(N)=O)NC(=O)[C@@](C)(CC)NC(C)=O)C(=O)NC(C)(C)C(=O)N1CCC[C@H]1C(=O)NC(C)(C)C(=O)N[C@@H](CC(C)C)C(=O)NC(C)(C)C(=O)N1CCC[C@H]1C(=O)N[C@H](CO)CC(C)C (HELM PEPTIDE1{[ac].[CC[C@@](C)(N[*:1])C(=O)[*:2]].N.L.[Aib].P.S.I.[Aib].P.[Aib].L.[Aib].P.[CC(C)C[C@@H](CO)N[*:1]]}$$$$V2.0) | – | > 43 | –
19 | CC[C@@](C)(NC(C)=O)C(=O)N[C@@H](CC(N)=O)C(=O)N[C@@H](CC(C)C)C(=O)NC(C)(C)C(=O)N1CCC[C@H]1C(=O)N[C@@H](CO)C(=O)N[C@H](C(=O)NC(C)(C)C(=O)N1CCC[C@H]1C(=O)NC(C)(C)C(=O)N[C@@H](CC(C)C)C(=O)NC(C)(C)C(=O)N1CCC[C@H]1C(=O)N[C@H](CO)CC(C)C)C(C)C (HELM PEPTIDE1{[ac].[CC[C@@](C)(N[*:1])C(=O)[*:2]].N.L.[Aib].P.S.V.[Aib].P.[Aib].L.[Aib].P.[CC(C)C[C@@H](CO)N[*:1]]}$$$$V2.0) | – | > 40 | –
20 | CC[C@H](C)[C@H](NC(=O)[C@H](C)NC(=O)[C@@H]1CCCN1C(=O)C(C)(C)NC(=O)[C@H](CC(C)C)NC(=O)[C@H](CCC(N)=O)NC(=O)[C@@](C)(CC)NC(C)=O)C(=O)NC(C)(C)C(=O)N1CCC[C@H]1C(=O)NC(C)(C)C(=O)N[C@@H](CC(C)C)C(=O)NC(C)(C)C(=O)N1CCC[C@H]1C(=O)N[C@H](CO)CC(C)C (HELM PEPTIDE1{[ac].[CC[C@@](C)(N[*:1])C(=O)[*:2]].Q.L.[Aib].P.A.I.[Aib].P.[Aib].L.[Aib].P.[CC(C)C[C@@H](CO)N[*:1]]}$$$$V2.0) | – | > 78 | –
